Published values pooled from the literature.
Compare with care: the assays were run in different laboratories.
Cell line: MCF7
Observed: cell growth or viability

CC1c2c(c3ccccc3oc2=O)Oc2ncn(N)c(=N)c21 (centres unmarked) — IC50 (MTT; 72 h): > 75 µM
COc1c2c(cc3c1OCO3)[C@]13C=C[C@H](OC)C[C@@H]1[N@](C2)C[C@H]3OC(=O)c1ccc2ccccc2c1 — IC50 (WST-1): > 10 µM
N.N.[Cl][Pt][Cl] — IC50 (SRB; 48 h): 9.6 µM
O=C(Oc1ccc(Br)cc1)[c-]1cccc1.[Fe+2].c1cc[cH-]c1 — IC50 (MTT; 72 h): 9.2 µM
C/C1=C/C(=O)O[C@@H]2C[C@@H](CC[C@H](C)/C=C\C=C\CC1)O[C@@](OC(=O)c1ccccc1)([C@@H]1CSC(=O)N1)C2 — IC50 (MTT; 72 h): 0.52 µM
COc1c2c(cc3c1OCO3)[C@]13C=C[C@H](OC)C[C@@H]1[N@](C2)C[C@H]3OC(=O)c1ccoc1 — IC50 (WST-1): > 10 µM
C=C(C)C(=O)O[C@H]1CC2=C[C@@H](C/C(C)=C/[C@H]3OC(=O)C(=C)[C@H]13)OC2=O — IC50 (MTT; 24 h): 2.3 µM
O=C(Oc1ccc(I)cc1)[c-]1cccc1.[Fe+2].c1cc[cH-]c1 — IC50 (MTT; 72 h): 256 µM
C/C1=C/C(=O)O[C@@H]2C[C@@H](CC[C@H](C)/C=C\C=C\CC1)O[C@@](O)([C@@H]1CSC(=O)N1Cc1ccccc1)C2 — IC50 (MTT; 72 h): 0.63 µM
C[C@@H]1O[C@@H](O[C@H]2C[C@@H](O)[C@]3(CO)[C@H]4[C@H](O)C[C@]5(C)[C@@H](C6=CC(=O)OC6)CC[C@]5(O)[C@@H]4CC[C@]3(O)C2)[C@H](O)[C@H](O)[C@H]1O — IC50 (resazurin; 72 h): 0.053 µM
N.N.[Cl][Pt][Cl] — IC50 (MTT): 10 µM
N.N.[Cl][Pt][Cl] — IC50 (MTT; 48 h): 14.2 µM
C/C1=C/C(=O)O[C@@H]2C[C@@H](CC[C@H](C)/C=C\C=C\CC1)O[C@@](O)([C@@H]1CSC(=O)N1CO)C2 — IC50 (MTT; 72 h): 0.12 µM
N.N.O=C([O-])C1(C(=O)[O-])CCC1.[Pt+2] — IC50 (MTT; 96 h): > 100 µM
CO[C@]1([C@@H]2CSC(=O)N2C2CCCC2)C[C@H]2C[C@@H](CC[C@H](C)/C=C\C=C\CC/C(C)=C\C(=O)O2)O1 — IC50 (MTT; 72 h): 5.3 µM
O=c1ccc2cc3ccoc3cc2o1 — IC50 (WST-1; 48 h): 32.4 µM
CO[C@]1([C@@H]2CSC(=O)N2Cc2ccccc2)C[C@H]2C[C@@H](CC[C@H](C)/C=C\C=C\CC/C(C)=C\C(=O)O2)O1 — IC50 (MTT; 72 h): 0.78 µM
C[C@]12C[C@@H](O)[C@H]3[C@@H](CC[C@]4(O)C[C@@H](O)C[C@@H](O)[C@]34CO)[C@@]1(O)CC[C@@H]2c1cn(Cc2ccccc2)nn1 — IC50 (resazurin; 72 h): > 100 µM
COC(C(=O)N1C(=O)SCC1C1(OC)CC2CC(CCC(C)C=CC=CCCC(C)=CC(=O)O2)O1)c1ccccc1 (centres unmarked) — IC50 (MTT; 72 h): 15.4 µM
N[C@@H](Cc1ccc(N(CCCl)CCCl)cc1)C(=O)O — IC50 (CCK-8; 48 h): > 50 µM
